What all share (assay type): functional
In assay [1] the test system is RPMI-8226. Description: Anticancer activity against human RPMI8226 cells assessed as increase in cell death at 10 uM after 48 hrs by SRB assay relative to control. The procedure, abridged: (§1)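 NCI-60 single-dose screen at 10 µM in RPMI-1640 with 5% FBS and 2 mM glutamine. Exposure was 48 h at 37°C, 5% CO2, with time-zero plates fixed at dosing. Read-out was TCA fixation and SRB at 515 nm. Growth percent = (Ti−Tz)/Tz×100 where Ti<Tz, so negative values mean net cell loss.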
On the technique in general: The SRB assay estimates cell density from bound dye.

In the next assay the test system is HOP-92. In words: Anticancer activity against human HOP92 cells assessed as increase in cell death at 10 uM after 48 hrs by SRB assay relative to control. A digest of the protocol: as §1
The subject of a further assay is 786-0. Description: Anticancer activity against human 786-O cells assessed as increase in cell death at 10 uM after 48 hrs by SRB assay relative to control. The procedure, abridged: as §1
For another assay, the system named is PC-3. In words: Anticancer activity against human PC3 cells assessed as increase in cell death at 10 uM after 48 hrs by SRB assay relative to control. The procedure, abridged:
as §1

Assay [2] relates to K562. In words: Anticancer activity against human K562 cells assessed as cell growth inhibition measured after 48 hrs by SRB assay. The following applies: K562, 48 h; for CC50: read-out: LC50 (the source's name). A digest of the protocol:
(§2)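 NCI-60 five-dose screen at 100, 10, 1.0, 0.1 and 0.01 µM final. Cells in RPMI-1640 with 5% FBS and 2 mM glutamine were seeded 24 h ahead at 37°C, 5% CO2. Compound exposure was 48 h, followed by TCA fixation and SRB staining, read at 515 nm. GI50 is the concentration giving 50% lower net protein increase than control, using time-zero plates.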

A further assay relates to MOLT-4. In words: Anticancer activity against human MOLT4 cells assessed as cell growth inhibition measured after 48 hrs by SRB assay. The following applies: MOLT-4, 48 h. The procedure, abridged: as §2
In assay [3] the test system is RPMI-8226. In words: Anticancer activity against human RPMI8226 cells assessed as cell growth inhibition measured after 48 hrs by SRB assay. The following applies: RPMI-8226, 48 h; for CC50: read-out: LC50 (the source's name). The procedure, abridged: as §2
In a further assay the test system is COLO 205. In words: Anticancer activity against human COLO205 cells assessed as cell growth inhibition measured after 48 hrs by SRB assay. The following applies: COLO 205, 48 h. A digest of the protocol: as §2
In a further assay the test system is HCT-15. In words: Anticancer activity against human HCT15 cells assessed as cell growth inhibition measured after 48 hrs by SRB assay. The following applies: HCT-15, 48 h. A digest of the protocol:
as §2

The subject of the next assay is UACC-257. In words: Anticancer activity against human UACC257 cells assessed as cell growth inhibition measured after 48 hrs by SRB assay. The following applies: UACC-257, 48 h; for CC50: read-out: LC50 (the source's name). The procedure, abridged:
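NCI 60-cell screen, five-dose mode at 100, 10, 1.0, 0.1 and 0.01 µM. Cells grown in RPMI-1640 with 5% FBS and 2 mM L-glutamine, seeded and held 24 h at 37°C, 5% CO2, then exposed for 48 h. Fixed with cold TCA (10% final), stained with 0.4% SRB and read at 515 nm. Time-zero plates were used. GI50 is the concentration giving 50% lower net protein increase than control.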

A further assay concerns HCT-116. In words: Anticancer activity against human HCT116 cells assessed as increase in cell death at 10 uM after 48 hrs by SRB assay relative to control. A digest of the protocol:
as §1

The subject of the next assay is M14. Description: Anticancer activity against human M14 cells assessed as increase in cell death at 10 uM after 48 hrs by SRB assay relative to control. A digest of the protocol:
as §1

Assay [4] deals with K562. Description: Anticancer activity against human K562 cells assessed as tumour cell growth at 10 uM after 48 hrs by SRB assay relative to control. The procedure, abridged: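 NCI 60-line primary screen at a single 10 μM dose in RPMI-1640 with 5% FBS and 2 mM L-glutamine. Cells were preincubated 24 h at 37 °C in 5% CO₂, with time-zero plates fixed with TCA. Compounds (DMSO, diluted in gentamicin medium) were incubated 48 h, then cells TCA-fixed and stained with 0.4% SRB (A515). Growth percent was derived from time-zero, control and treated absorbances.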

The next assay has as its system SF-539. Description: Anticancer activity against human SF539 cells assessed as increase in cell death at 10 uM after 48 hrs by SRB assay relative to control. The procedure, abridged:
(§3)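 NCI single-dose screen at 10 µM. Cells in RPMI-1640 with 5% FBS and 2 mM L-glutamine, preincubated 24 h, then exposed 48 h at 37°C, 5% CO2. Protein measured by TCA fixation and SRB staining, absorbance 515 nm. Growth percent is calculated against time-zero and untreated control plates; negative values indicate net cell loss.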

For another assay, the system named is U-251. Description: Anticancer activity against human U251 cells assessed as increase in cell death at 10 uM after 48 hrs by SRB assay relative to control. A digest of the protocol:
as §3

Turning to `COc1ccc(C(=O)/C=C/c2ccc(Cl)cc2)cc1S(N)(=O)=O`, the Activity with RPMI-8226 [1] is on record as 31.74%; in the assay with HOP-92, 26.57%; with 786-0, 30.67%; in the assay on PC-3, 55.63%; in the assay with HCT-116 it was 78.33%; with M14, 57.32%. Besides, the GI50 (in general, the concentration at which growth is held to half of that of the control) with K562 [2] worked out at 0.57 µM; in the assay on MOLT-4, 2.93 µM; in the assay on RPMI-8226 [3], 2.61 µM; in the assay with COLO 205, 2.03 µM; with HCT-15, 2.14 µM; in the assay with UACC-257 it was 12.2 µM. Further, the CC50 with K562 [2] was more than 100 µM; in the assay with RPMI-8226 [3], more than 100 µM; in the assay on UACC-257 it was 50.8 µM. Also, in the assay on MOLT-4, the LC50 (as a rule, the concentration that kills 50% of the test population) was more than 100 µM. Besides, the LC50 (concentration giving 50% net cell kill) in the assay on COLO 205 worked out at 17.4 µM. Moreover, the LC50 (concentration killing 50% of cells) with HCT-15 came to 59.3 µM.

Regarding `COc1ccc(C(=O)/C=C/c2ccc(Cl)cc2)cc1S(=O)(=O)Nc1c(N)nc(SC)[nH]c1=O`, the values for the Activity with K562 [4], with SF-539 and with U-251 were 3.84%, 5.49% and 4.2%, respectively. Besides, the GI50 in the assay with K562 [2] worked out at 2.77 µM; in the assay on MOLT-4, 3.71 µM; in the assay with RPMI-8226 [3] it was 2.17 µM; with COLO 205, 1.76 µM; in the assay with HCT-15, 3.24 µM; in the assay on UACC-257, 8.27 µM. Besides, the CC50 was more than 100 µM in the assay on K562 [2], more than 100 µM in the assay with RPMI-8226 [3] and 50.1 µM in the assay on UACC-257. Also, in the assay with MOLT-4, the LC50 is more than 100 µM. For the same compound, the LC50 (concentration giving 50% net cell kill) with COLO 205 was found to be 6.68 µM. In addition, the LC50 (concentration killing 50% of cells) with HCT-15 came out at 83.9 µM.

Values taken from ChEMBL document CHEMBL4393705, “New chalcone-sulfonamide hybrids exhibiting anticancer and antituberculosis activity” (Eur J Med Chem, 2019).
